Rows were chosen to be rich in hits. Some 8.2% of all compounds tested hit in one or more screens of this group.
M1 antagonist – blocks the rat M1 muscarinic receptor response to acetylcholine | P08482 | CHO-M1 cells, Fluo-4 calcium, ACh EC80 antagonist mode; hits give low values | B-score at 10 µM | hit rate 3.4% among 64,000 | AID 628;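 active = calcium fluorescence response, raw or row-and-column corrected B-score, differing from the plate sample mean either way at a set confidence level, mostly lower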
M1 agonist – activates the M1 muscarinic receptor; AID 626; hit rate 3% among 64,000; CHO-M1 cells, Fluo-4 calcium fluorescence, agonist mode; hits give high values; B-score at 10 µM;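 active = fluorescence rise, raw or as B-score row- and column-corrected plate score, outside the 99.7% band of its plate's samples, either direction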
D1 allo mod – D1 dopamine receptor (human) allosteric modulation. hit rate 5.9% among 58,000. HEK293 D1, CRE-luciferase, dopamine EC30 potentiation; actives deviate in either direction. B-score at 10 µM. AID 641;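 active = luminescence count or its row- and column-corrected plate score outside the 99.7% band of the plate's sample wells, on either side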
HePTP inhibitor – inhibitors of human HePTP phosphatase; P35236; recombinant HePTP phosphatase activity, OD absorbance; inhibition, % at 20 µM; hit rate 0.64% among 110,000; AID 521; in the data active = inhibition above about 50%
SF1 activator – activates the human nuclear receptor SF-1; CHO-K1 Gal4-SF-1 LBD luciferase reporter; % increase over DMSO SF-1-specific signal; activation, % at 10 µM; hit rate 1.9% among 65,000; AID 522;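 active = activation above the mean activation of all tested compounds plus 3 SD, cut at about 50% in these data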
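Assay system – CHO-K1 cells with Gal4–hSF-1 LBD chimera plus Gal4-driven luciferase · Quantity – 4,000 cells per well · Times – compound added 1 h post-seeding, 20 h exposure at 37 °C, 5% CO2 · Measured by – luciferase light emission · Benchmarks – DMSO and mock-transfected background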
RORa activator – activates the human nuclear receptor RORA | activation, % at 10 µM | CHO-K1 Gal4-RORA LBD luciferase reporter, luminescence; percent increase over mock-subtracted basal signal | hit rate 1.5% among 65,000 | P35398;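 active = activation above the mean of all tested compounds plus 3 SD, cut at about 49% in these data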
Target sequence (P35398 whole entry, looked up, the tested form may be a part): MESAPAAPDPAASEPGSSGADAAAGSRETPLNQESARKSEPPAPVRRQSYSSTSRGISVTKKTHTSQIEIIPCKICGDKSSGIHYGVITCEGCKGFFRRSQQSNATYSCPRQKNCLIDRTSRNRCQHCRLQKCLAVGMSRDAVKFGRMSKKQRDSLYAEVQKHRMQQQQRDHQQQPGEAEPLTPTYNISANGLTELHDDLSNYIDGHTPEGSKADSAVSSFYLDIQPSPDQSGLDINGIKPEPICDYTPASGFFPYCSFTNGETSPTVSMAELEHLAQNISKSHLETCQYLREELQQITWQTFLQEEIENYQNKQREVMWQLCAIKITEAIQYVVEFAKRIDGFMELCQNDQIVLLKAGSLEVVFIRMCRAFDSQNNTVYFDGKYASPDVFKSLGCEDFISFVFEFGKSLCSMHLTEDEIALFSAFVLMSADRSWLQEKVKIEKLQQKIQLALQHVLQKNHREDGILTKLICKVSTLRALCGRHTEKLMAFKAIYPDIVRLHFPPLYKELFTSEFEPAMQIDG
M1 antag conf – confirmation of rat M1 muscarinic receptor antagonists. shares compounds with M1 antagonist. CHO-M1 cells, Fluo-4 calcium, ACh EC80 antagonism; hits give low values. hit rate 43% among 1,700. calcium response (max-min fluorescence) at 10 µM. AID 677;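 active = calcium response below the same-plate mean of wells given acetylcholine alone at its 80%-effect dose, minus 3 SD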
mGluR4 antag – mGluR4 (human) activity, M1 antagonist secondary assay; shares compounds with M1 antagonist; CHO-mGluR4 calcium flux, Fluo-4 fluorescence, glutamate EC80; hits give low values; fluorescence response (max-min) at 10 µM; hit rate 0.9% among 1,700;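 active = fluorescence response below the plate's average for near-maximal glutamate wells, less 3 SD of those wells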;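 note: raw unnormalized fluorescence span taken in the window right after glutamate addition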
Large screens that a line does not name were inactive (follow-up assays come after a bar, where shown).

CCOC(=O)c1csc(NC(=O)c2ccc(S(=O)(=O)N(C)C)cc2)n1	none (no result: D1 allo mod)
CCOCC(=O)Nc1cc(C(=O)OC)ccc1C(=O)OC	none
O=C(NC1=NCCS1)C1Cc2ccccc2CN1C(=O)c1ccccc1 (stereo not drawn)	none
COc1cc(Br)cc(CN2CCN(C/C=C/c3ccccc3)CC2)c1O	M1 antagonist -16 | M1 antag conf 48 | mGluR4 antag inactive
Cc1cccc(NC2=NC(C)(C)N=C(N)N2)c1C	none
CCC(=O)Nc1c2c(nn1-c1ccc(OC)cc1)CS(=O)C2 (stereo not drawn)	none
O=[N+]([O-])c1cccc(/C=N/Nc2c(Cl)cc(Cl)cc2Cl)c1	none (no result: M1 antagonist, M1 agonist, D1 allo mod, SF1 activator, RORa activator)
CC(=O)c1c(N2CCN(c3cccc(Cl)c3)CC2)nc(=S)n(-c2ccccc2)c1C	none
Nc1ccccc1NC(=O)c1ccccc1	none (no result: D1 allo mod)
Nc1ncnc2nc(SCCN3CCCCC3)[nH]c12	M1 antagonist -2.8 | M1 antag conf inactive | mGluR4 antag inactive
CCOC(=O)N1CCN(C(=O)c2ccc3c(=O)n(CCc4ccccc4)c(=O)[nH]c3c2)CC1	M1 antagonist -5.1 | M1 antag conf 296 | mGluR4 antag inactive
COC(=O)c1sccc1NC(=O)c1cccc(OC)c1	none (no result: M1 antagonist, M1 agonist, D1 allo mod, SF1 activator, RORa activator)
Cc1ccc(OCCCC(=O)Nc2ccc(N3CCOCC3)cc2)c(C)c1	M1 antagonist -2.26 | M1 antag conf inactive | mGluR4 antag inactive
COc1ccccc1NC(=O)CSc1nnc(CNC(=O)COc2ccc(Cl)cc2)o1	M1 antagonist -2.8 | M1 antag conf inactive | mGluR4 antag inactive
Cc1ccccc1SCCNC(=O)Nc1cc(F)c(F)cc1Cl	none (no result: M1 antagonist, M1 agonist, D1 allo mod, SF1 activator, RORa activator)
O=C1CC(N2CCN(c3ccc(S(=O)(=O)N4CCOCC4)cc3)CC2)C(=O)N1Cc1ccccc1 (stereo not drawn)	M1 antagonist -3.41 | M1 antag conf 607 | mGluR4 antag inactive
Cc1cc(C)cc(OCC(=O)Nc2ccc(N3CCCC3)cc2)c1	M1 antagonist -7.62 | M1 antag conf 155 | mGluR4 antag inactive
CCOc1ncccc1C(=O)Nc1ccc(-c2cn3ccsc3n2)cc1	none
CN(C)S(=O)(=O)N(Cc1ccc(Br)cc1)c1ccccc1	M1 antagonist -2.2 | M1 antag conf inactive | mGluR4 antag inactive
Clc1ccccc1COc1ccccc1-c1nnco1	none (no result: HePTP inhibitor)
CCCC(c1nnnn1CC(=O)OCC)N(Cc1cc2ccc(C)cc2[nH]c1=O)C1CCCC1 (stereo not drawn)	none (no result: M1 antagonist, M1 agonist, D1 allo mod)
CCn1nnc(-c2ccccc2NC(=O)c2ccc(-n3cnnn3)cc2)n1	none
CCCCCc1nnc(NC(=O)C2CCCO2)s1 (stereo not drawn)	none
O=c1c(-c2ccc(Br)cc2)coc2c(CN3CCOCC3)c(O)ccc12	none
CC(C)c1ccc(NC(=O)c2c(Cl)cccc2Cl)cc1	none (no result: M1 antagonist, M1 agonist, D1 allo mod, SF1 activator, RORa activator)
COc1ccc(-n2cnc3cc(NC(C)=O)ccc32)cc1	none (no result: M1 antagonist, M1 agonist, D1 allo mod, SF1 activator, RORa activator)
CCN(CC)CCOC(=O)c1ccc(NC(=O)COc2cc(=O)n(CC)c3ccccc23)cc1	M1 antagonist -3.4 | M1 antag conf 576 | mGluR4 antag inactive
CCOc1ccccc1OCCCCNC(C)(C)C	none (no result: M1 antagonist, M1 agonist, D1 allo mod, SF1 activator, RORa activator)
CCC1CCc2c(sc(N)c2C#N)C1 (stereo not drawn)	none (no result: M1 antagonist, M1 agonist, D1 allo mod, SF1 activator, RORa activator)
CCOc1ccccc1N1CCN(CC(O)COc2ccc3c(C)cc(=O)oc3c2)CC1 (stereo not drawn)	M1 antagonist -1.5 (no result: D1 allo mod) | M1 antag conf 455 | mGluR4 antag inactive
O=C(Cn1ncc2c(=O)oc3ccccc3c21)N1CCN(C(=O)c2ccco2)CC1	none
Cc1onc(-c2ccccc2Cl)c1C(=O)Nc1nnc(C(C)C)s1	M1 antagonist -2.2 (no result: D1 allo mod) | M1 antag conf 377 | mGluR4 antag inactive
COc1cccc(CC(=O)NCC2COc3ccccc3O2)c1OC (stereo not drawn)	M1 antagonist -11.5 | M1 antag conf inactive | mGluR4 antag inactive
CCOCCCn1c(=N)c(C(N)=S)cc2c(=O)n3cccc(C)c3nc21	M1 antagonist -4.09 | M1 antag conf inactive | mGluR4 antag inactive
CCN1CCN(c2ncc(C(=O)Nc3cc(Cl)ccc3OC)c3ccccc23)CC1	M1 antagonist -21 | M1 antag conf 21 | mGluR4 antag inactive
COc1cc(C2SCC(=O)N2Cc2ccco2)ccc1O (stereo not drawn)	none (no result: M1 antagonist, M1 agonist, D1 allo mod, SF1 activator, RORa activator)
CCOC(=O)c1c(NC(=O)CNc2ccc(C)cc2)sc2c1CC(C)(C)OC2	none (no result: M1 antagonist, M1 agonist, D1 allo mod, SF1 activator, RORa activator)
Cc1oc(-c2ccc(Cl)cc2)[n+]([O-])c1C	M1 antagonist -1.6 | M1 antag conf inactive | mGluR4 antag inactive
COc1ccc(C2CC(C(F)(F)F)n3ncc(C(=O)O)c3N2)cc1OC (stereo not drawn)	M1 antagonist -3.1 | M1 antag conf inactive | mGluR4 antag inactive
CCn1c(CNc2ccc(F)cc2)nnc1SCCN1CCCCC1	M1 antagonist -3.27 | M1 antag conf 570 | mGluR4 antag inactive
CCC(C)N(C)Cc1cccc(C2(O)CCN(S(=O)(=O)c3ccc(F)cc3)CC2)c1 (stereo not drawn)	M1 antagonist -2.1 (no result: D1 allo mod) | M1 antag conf 468 | mGluR4 antag inactive
CC(C)(C)C(=O)CC(=O)c1ccc(Br)cc1	none (no result: M1 antagonist, M1 agonist, D1 allo mod, SF1 activator, RORa activator)
CCOC(=O)N1CCN(C(=O)c2ccc3c(=O)n(CCOC)c(=O)[nH]c3c2)CC1	M1 antagonist -2.1 | M1 antag conf inactive | mGluR4 antag inactive
O=C(NCCCN1CCC(Cc2ccccc2)CC1)C1CC(=O)N(C2CCCC2)C1 (stereo not drawn)	M1 antagonist -3.32 | M1 antag conf 508 | mGluR4 antag inactive
C[C@H](C(=O)C=[N+]=[N-])N1C(=O)c2ccccc2C1=O	none
Nc1ncnc2nc(SCc3ccccc3)[nH]c12	none (no result: D1 allo mod)
Cc1c(N=C/C=C/c2ccccc2)c(=O)n(-c2ccccc2)n1C	M1 antagonist -11.4 | M1 antag conf 23.7 | mGluR4 antag inactive
COc1ccc(-c2[nH]ncc2-c2cnn(-c3ccccc3)c2)c(O)c1	M1 antagonist -3.27 (no result: SF1 activator, RORa activator) | M1 antag conf inactive | mGluR4 antag inactive
CCOc1ccc(C(=O)Nc2ccc(N3CCN(C)CC3)cc2)cc1Br	M1 antagonist -3.5, D1 allo mod -6.4 | M1 antag conf 361 | mGluR4 antag inactive
O=C(NC1CCCCC1)c1sc(=S)n2c1[nH]c(=O)c1ccccc12	M1 antagonist -1.8 | M1 antag conf inactive | mGluR4 antag inactive
Cc1cc(C)c2c(CN3CCN(C/C=C/c4ccccc4)CC3)cc(=O)oc2c1	M1 antagonist -3.6 | M1 antag conf 259 | mGluR4 antag inactive

Assay outcomes (PubChem)
